ChEMBL document CHEMBL1123399, “Cardiotonic agents. 3. Synthesis and biological activity of novel 6-(substituted 1H-imidazol-4(5)-yl)-3(2H)-pyridazinones” (J Med Chem, 1986)
Several values for one entry are separate records, joined by “and”; a condition that tells them apart may be missing. Equal entries are not always repeated.

Tests used:
[1] = test system: Canis familiaris; assay: Percent change in heart rate in anesthetized dogs at a 0.01 mg/kg; format: functional, Canis lupus familiaris
Method in brief: (§1)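 Acutely instrumented anesthetized dogs, 30 min control period. Drug in saline or dilute HCl/NaOH diluted with saline, given i.v. cumulatively, 0.1 ml/kg over 1 min. Half-log doses 0.01–1.0 mg/kg, 10-30 min between doses. One compound per dog. Heart rate, aortic pressure and LV dP/dtmax recorded as change from preceding baseline. Values are means of two experiments.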

[2] = test system: Canis familiaris; assay: Percent change in heart rate in anesthetized dogs at 0.03 mg/kg; format: functional, Canis lupus familiaris; method in brief: as §1
[3] = test system: Canis familiaris; assay: Percent change in heart rate in anesthetized dogs at 0.1 mg/kg; format: functional, Canis lupus familiaris; method in brief: as §1
[4] = test system: Canis familiaris; assay: Percent change in heart rate in anesthetized dogs at 0.31 mg/kg; format: functional, Canis lupus familiaris; method in brief: as §1
[5] = test system: Canis familiaris; assay: Percent change in heart rate in anesthetized dogs at 1 mg/kg; format: functional, Canis lupus familiaris; method in brief: as §1
[6] = test system: Canis familiaris; assay: Percent change in blood pressure in anesthetized dogs at 0.01 mg/kg; format: functional, Canis lupus familiaris; method in brief: as §1
[7] = test system: Canis familiaris; assay: Percent change in blood pressure in anesthetized dogs at 0.03 mg/kg; format: functional, Canis lupus familiaris; method in brief: as §1
[8] = test system: Canis familiaris; assay: Percent change in blood pressure in anesthetized dogs at 0.1 mg/kg; format: functional, Canis lupus familiaris; method in brief: as §1
[9] = test system: Canis familiaris; assay: Percent change in blood pressure in anesthetized dogs at 0.31 mg/kg; format: functional, Canis lupus familiaris; method in brief: as §1
[10] = test system: Canis familiaris; assay: Percent change in blood pressure in anesthetized dogs at 1 mg/kg; format: functional, Canis lupus familiaris; method in brief: as §1
[11] = test system: Canis familiaris; assay: Percent change in dP/dtmax was measured in anesthetized dogs at a dose of 0.01 mg/kg; format: functional, Canis lupus familiaris; method in brief: as §1
[12] = test system: Canis familiaris; assay: Percent change in dP/dtmax (contractility) in anesthetized dogs at 1 mg/kg; format: functional, Canis lupus familiaris; method in brief: as §1
[13] = molecular target: Phosphodiesterase 3 (Cavia porcellus); assay: Inhibition of guinea pig phosphodiesterase type III
[14] = molecular target: Phosphodiesterase 3 (Cavia porcellus); assay: as above; remark: listed apart in the source
[15] = test system: Canis familiaris; assay: Percent change in blood pressure in anesthetized dogs 1 mg/kg; format: functional, Canis lupus familiaris; method in brief: as §1
[16] = test system: Canis familiaris; assay: Percent change in heart rate in anesthetized dogs; format: functional, Canis lupus familiaris; method in brief: as §1

SMILES: COc1ccc(-c2nc(-c3ccc(O)nn3)cn2C)cc1OC
- Change [1]: 1.5%
- Change [2]: 1%
- Change [3]: -0.5%
- Change [4]: -1%
- Change [5]: 0.5%
- Change [6]: 0%
- Change [7]: 1.5%
- Change [8]: 0%
- Change [9]: -1%
- Change [10]: -4.5%
- Change [11]: 3.5% and 6% and 4.5% and 5%
- Change [12]: 13%
- IC50 [13]: 75 µM

SMILES: Cn1c(-c2ccc(O)nn2)cnc1-c1ccccc1
- Change [1]: -0.5%
- Change [2]: -1%
- Change [3]: -1.5%
- Change [4]: -3%
- Change [5]: -1.5%
- Change [6]: 1.5%
- Change [7]: 0.75%
- Change [8]: -1.75%
- Change [9]: -0.25%
- Change [10]: -2.5%
- Change [12]: 17%
- IC50 [13]: 160 µM

SMILES: Cn1cc(C2=NNC(=O)CC2)nc1-c1ccccc1
- Change [1]: 3.5%
- Change [2]: 13%
- Change [3]: 29.5%
- Change [4]: 34%
- Change [5]: 29.5%
- Change [6]: -1.2%
- Change [7]: -5%
- Change [8]: -11.8%
- Change [9]: -23.2%
- Change [10]: -31.8%
- Change [12]: 95%
- IC50 [13]: 12.1 µM

SMILES: Oc1ccc(-c2ccc(-c3ncc[nH]3)cc2)nn1
- Change [1]: 1.5%
- Change [2]: 12.5%
- Change [3]: 31.5%
- Change [4]: 30.5%
- Change [6]: -1%
- Change [7]: -2.5%
- Change [8]: -26%
- Change [9]: -26.5%

SMILES: Cn1c(C2=NNC(=O)CC2)cnc1-c1ccccc1
- Change [1]: 3%
- Change [2]: 3.5%
- Change [3]: 4.5%
- Change [4]: 5%
- Change [5]: 5.5%
- Change [6]: 1.75%
- Change [7]: 1.75%
- Change [8]: 1.5%
- Change [9]: 0%
- Change [10]: -2.25%
- Change [11]: 7% and 10% and 11% and 16.5%
- Change [12]: 30.5%
- IC50 [13]: 38 µM

SMILES: COc1ccc(-c2nc(C3=NNC(=O)CC3)cn2C)cc1OC
- Change [1]: 2.5
- Change [2]: 0.5%
- Change [3]: 1.5%
- Change [4]: 5%
- Change [5]: 8.5%
- Change [6]: -1%
- Change [7]: -1.25%
- Change [8]: -0.25%
- Change [9]: 0%
- Change [10]: 1.5%
- Change [11]: 2% and 2.5% and 9.5%
- Change [12]: 0%
- IC50 [14]: 128 µM

SMILES: Oc1ccc(-c2cn(Cc3ccccc3)c(-c3ccccc3)n2)nn1
- Change [1]: 3%
- Change [2]: -1%
- Change [3]: -1%
- Change [4]: 3%
- Change [5]: 8%
- Change [6]: 8.5%
- Change [7]: 6.5%
- Change [8]: 8%
- Change [9]: 3%
- Change [15]: 2%
- Change [11]: 21% and 29% and 17% and 28%
- Change [12]: 55%

SMILES: Cl.O=C1CCC(c2cn(Cc3ccccc3)c(-c3ccccc3)n2)=NN1
- Change [1]: 2%
- Change [2]: 1.5%
- Change [3]: 19%
- Change [4]: 18.5%
- Change [5]: 8%
- Change [6]: 1%
- Change [7]: -0.5%
- Change [8]: 0%
- Change [9]: -4.5%
- Change [10]: -4.75%
- Change [11]: 2.5% and 4.5% and 12.5% and 10.5%
- Change [12]: 3%

SMILES: O=C1CCC(c2ccc(-n3ccnc3)cc2)=NN1 [IMAZODAN]
- Change [16]: 33.8%
- Change [1]: 0%
- Change [2]: 5.6%
- Change [3]: 6.2%
- Change [4]: 19.2%
- Change [6]: -0.7%
- Change [7]: -4.1%
- Change [8]: -5.3%
- Change [9]: -13.2%
- Change [10]: -22.4%

SMILES: Cn1cc(-c2ccc(O)nn2)nc1-c1ccccc1
- Change [1]: 1.5%
- Change [2]: 9.5%
- Change [3]: 21.5%
- Change [4]: 50.5%
- Change [5]: 63.5%
- Change [6]: -1.5%
- Change [7]: -0.25%
- Change [8]: -6.5%
- Change [9]: -15.75%
- Change [10]: -31.25%
- Change [12]: 186%
